# From ChEMBL document CHEMBL2375318, “Design, synthesis and antimicrobial activity of novel benzothiazole analogs” (Eur J Med Chem, 2013)
# Assays:
# [1] = test system: Aspergillus fumigatus; assay: Antimicrobial activity against Aspergillus fumigatus clinical isolate after 18 to 24 hrs by micro-dilution method; type: functional
# Method in brief: (§1)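 Broth micro-dilution MIC, fungi. Fresh broth cultures were made in normal saline. Compounds were serially diluted in microtiter plates across 8 concentrations, 100 down to 0.78. Standardized inoculum was 1–2 × 10^7 cfu/ml. Medium was Sabouraud dextrose pH 7.3 ± 0.2. Plates were incubated aerobically at 37 °C for 18–24 h. MIC is the lowest concentration with no visible growth or turbidity versus control. Fluconazole was the reference.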
# [2] = test system: Aspergillus niger; assay: Antimicrobial activity against Aspergillus niger clinical isolate after 18 to 24 hrs by micro-dilution method; type: functional; method in brief: as §1
# [3] = test system: Cryptococcus neoformans; assay: Antifungal activity against Cryptococcus neoformans clinical isolate after 18 to 24 hrs by micro-dilution method; type: functional; method in brief: as §1
# [4] = test system: Pichia kudriavzevii; assay: Antifungal activity against Candida krusei ATCC 6258 after 18 to 24 hrs by micro-dilution method; type: functional; method in brief: as §1
# [5] = test system: Candida albicans; assay: Antifungal activity against Candida albicans ATCC 90028 after 18 to 24 hrs by micro-dilution metho; type: functional; method in brief: as §1
# [6] = test system: Candida albicans; assay: Antifungal activity against Candida albicans clinical isolate after 18 to 24 hrs by micro-dilution method; type: functional; method in brief: as §1
# [7] = test system: Candida tropicalis; assay: Antifungal activity against Candida tropicalis ATCC 750 after 18 to 24 hrs by micro-dilution method; type: functional; method in brief: as §1
# [8] = test system: Shigella boydii; assay: Antimicrobial activity against Shigella boydii clinical isolate after 18 to 24 hrs by micro-dilution method; type: functional
# [9] = Cytotoxicity against human RBC assessed as hemolytic activity at 100 uM after 1 hr by spectophotometry; type: cell-based, Erythrocyte; details: red blood cells (RBC), read-out: Activity
# Method in brief: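 Hemolysis, fresh human blood. RBCs were washed three times in PBS (spun 3000 rpm, 7 min, room temperature) and adjusted to 5×10^8 cells/ml. Cell suspension was added to buffer holding 100 μM compound in 1% v/v DMSO/PBS. Controls were 1% DMSO/PBS and sterile water. Samples were shaken at 37 °C for 1 h, spun at 1300 rpm for 5 min, and supernatant absorbance read at 540 nm.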
# [10] = test system: Pseudomonas aeruginosa; assay: Antimicrobial activity against Pseudomonas aeruginosa ATCC 27893 after 18 to 24 hrs by micro-dilution method; type: functional
# [11] = test system: Klebsiella pneumoniae; assay: Antimicrobial activity against Klebsiella pneumoniae clinical isolate after 18 to 24 hrs by micro-dilution method; type: functional
# [12] = test system: Escherichia coli; assay: Antimicrobial activity against Escherichia coli ATCC 35218 after 18 to 24 hrs by micro-dilution method; type: functional
# [13] = test system: Salmonella typhi; assay: Antimicrobial activity against Salmonella typhi MTCC 3216 after 18 to 24 hrs by micro-dilution method; type: functional, Salmonella enterica subsp. enterica serovar Typhi; details: Salmonella enterica
# Method in brief: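 Broth microdilution with twofold serial dilutions from 100 down to 0.78, eight concentrations. Fresh cultures were made up in normal saline, and 0.1 ml of standardized inoculum (1–2 × 10^7 cfu/ml) was added per well. Plates were incubated aerobically at 37 °C for 18–24 h on Mueller-Hinton agar/Luria broth. MIC was the lowest concentration with no visible turbidity compared with the control.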
# [14] = test system: Enterococcus faecalis; assay: Antimicrobial activity against Enterococcus faecalis clinical isolate after 18 to 24 hrs by micro-dilution method; type: functional
# [15] = test system: Staphylococcus aureus; assay: Antimicrobial activity against Staphylococcus aureus ATCC 25323 after 18 to 24 hrs by micro-dilution method; type: functional
Structure (SMILES),MIC [1],MIC [2],MIC [3],MIC [4],MIC [5],MIC [6],MIC [7],MIC [8],"hemolysis at 1 h, 100 µM [9]",MIC [10],MIC [11],MIC [12],MIC [13],MIC [14],MIC [15]
COc1cccc(-n2cc(CN(Cc3cn(-c4cccc(OC)c4)nn3)c3nc4ccccc4s3)nn2)c1,3.12 µg/mL,3.12 µg/mL,1.56 µg/mL,6.25 µg/mL,6.25 µg/mL,25 µg/mL,12.5 µg/mL,> 100 µg/mL,7.54%,> 100 µg/mL,> 100 µg/mL,50 µg/mL,> 100 µg/mL,> 100 µg/mL,100 µg/mL
CCc1ccc(-n2cc(CN(Cc3cn(-c4ccc(CC)cc4)nn3)c3nc4ccccc4s3)nn2)cc1,> 100 µg/mL,> 100 µg/mL,> 100 µg/mL,> 100 µg/mL,> 100 µg/mL,> 100 µg/mL,> 100 µg/mL,> 100 µg/mL,48.3%,> 100 µg/mL,> 100 µg/mL,50 µg/mL,> 100 µg/mL,> 100 µg/mL,> 100 µg/mL
Fc1ccc(-n2cc(CN(Cc3cn(-c4ccc(F)cc4Cl)nn3)c3nc4ccccc4s3)nn2)c(Cl)c1,6.25 µg/mL,25 µg/mL,1.56 µg/mL,6.25 µg/mL,50 µg/mL,6.25 µg/mL,6.25 µg/mL,100 µg/mL,12.3%,6.25 µg/mL,100 µg/mL,3.12 µg/mL,6.25 µg/mL,6.25 µg/mL,50 µg/mL
Cc1ccc(-n2cc(CN(Cc3cn(-c4ccc(C)c(C)c4)nn3)c3nc4ccccc4s3)nn2)cc1C,> 100 µg/mL,> 100 µg/mL,> 100 µg/mL,> 100 µg/mL,> 100 µg/mL,> 100 µg/mL,> 100 µg/mL,> 100 µg/mL,43%,> 100 µg/mL,> 100 µg/mL,> 100 µg/mL,> 100 µg/mL,> 100 µg/mL,> 100 µg/mL
Brc1ccc(-n2cc(CN(Cc3cn(-c4ccc(Br)cc4)nn3)c3nc4ccccc4s3)nn2)cc1,3.12 µg/mL,3.12 µg/mL,1.56 µg/mL,6.25 µg/mL,6.25 µg/mL,12.5 µg/mL,6.25 µg/mL,> 100 µg/mL,12.4%,> 100 µg/mL,> 100 µg/mL,> 100 µg/mL,> 100 µg/mL,> 100 µg/mL,> 100 µg/mL
Fc1ccc(-n2cc(CN(Cc3cn(-c4ccc(F)cc4F)nn3)c3nc4ccccc4s3)nn2)c(F)c1,> 100 µg/mL,> 100 µg/mL,> 100 µg/mL,> 100 µg/mL,> 100 µg/mL,> 100 µg/mL,> 100 µg/mL,100 µg/mL,2.47%,3.12 µg/mL,3.12 µg/mL,3.12 µg/mL,3.12 µg/mL,3.12 µg/mL,3.12 µg/mL
OC(Cn1cncn1)(Cn1cncn1)c1ccc(F)cc1F [FLUCONAZOLE],1.56 µg/mL,1.56 µg/mL,0.78 µg/mL,1.56 µg/mL,1.56 µg/mL,3.12 µg/mL,1.56 µg/mL,–,–,–,–,–,–,–,–
Clc1cccc(-n2cc(CN(Cc3cn(-c4cccc(Cl)c4Cl)nn3)c3nc4ccccc4s3)nn2)c1Cl,> 100 µg/mL,> 100 µg/mL,3.12 µg/mL,> 100 µg/mL,> 100 µg/mL,25 µg/mL,> 100 µg/mL,> 100 µg/mL,37.7%,> 100 µg/mL,> 100 µg/mL,> 100 µg/mL,100 µg/mL,> 100 µg/mL,50 µg/mL
Clc1ccc(-n2cc(CN(Cc3cn(-c4ccc(Cl)cc4)nn3)c3nc4ccccc4s3)nn2)cc1,6.25 µg/mL,6.25 µg/mL,3.12 µg/mL,6.25 µg/mL,6.25 µg/mL,25 µg/mL,12.5 µg/mL,> 100 µg/mL,4.35%,6.25 µg/mL,50 µg/mL,12.5 µg/mL,6.25 µg/mL,3.12 µg/mL,6.25 µg/mL
Fc1cccc(-n2cc(CN(Cc3cn(-c4cccc(F)c4)nn3)c3nc4ccccc4s3)nn2)c1,> 100 µg/mL,> 100 µg/mL,> 100 µg/mL,> 100 µg/mL,> 100 µg/mL,> 100 µg/mL,> 100 µg/mL,> 100 µg/mL,29.8%,> 100 µg/mL,> 100 µg/mL,> 100 µg/mL,> 100 µg/mL,> 100 µg/mL,> 100 µg/mL
O=[N+]([O-])c1ccc(-n2cc(CN(Cc3cn(-c4ccc([N+](=O)[O-])cc4)nn3)c3nc4ccccc4s3)nn2)cc1,> 100 µg/mL,> 100 µg/mL,> 100 µg/mL,> 100 µg/mL,> 100 µg/mL,> 100 µg/mL,> 100 µg/mL,> 100 µg/mL,27.9%,> 100 µg/mL,> 100 µg/mL,> 100 µg/mL,> 100 µg/mL,> 100 µg/mL,> 100 µg/mL
Fc1ccc(-n2cc(CN(Cc3cn(-c4ccc(F)c(Cl)c4)nn3)c3nc4ccccc4s3)nn2)cc1Cl,25 µg/mL,6.25 µg/mL,1.56 µg/mL,3.12 µg/mL,6.25 µg/mL,25 µg/mL,12.5 µg/mL,100 µg/mL,5.32%,3.12 µg/mL,50 µg/mL,25 µg/mL,6.25 µg/mL,3.12 µg/mL,6.25 µg/mL
Fc1ccccc1-n1cc(CN(Cc2cn(-c3ccccc3F)nn2)c2nc3ccccc3s2)nn1,> 100 µg/mL,> 100 µg/mL,> 100 µg/mL,> 100 µg/mL,> 100 µg/mL,> 100 µg/mL,> 100 µg/mL,> 100 µg/mL,26.5%,> 100 µg/mL,> 100 µg/mL,> 100 µg/mL,> 100 µg/mL,> 100 µg/mL,> 100 µg/mL
Clc1ccccc1-n1cc(CN(Cc2cn(-c3ccccc3Cl)nn2)c2nc3ccccc3s2)nn1,> 100 µg/mL,> 100 µg/mL,> 100 µg/mL,> 100 µg/mL,> 100 µg/mL,> 100 µg/mL,> 100 µg/mL,> 100 µg/mL,19.5%,12.5 µg/mL,50 µg/mL,12.5 µg/mL,6.25 µg/mL,6.25 µg/mL,25 µg/mL
c1ccc2c(-n3cc(CN(Cc4cn(-c5cccc6ccccc56)nn4)c4nc5ccccc5s4)nn3)cccc2c1,> 100 µg/mL,> 100 µg/mL,> 100 µg/mL,> 100 µg/mL,> 100 µg/mL,> 100 µg/mL,> 100 µg/mL,> 100 µg/mL,34%,> 100 µg/mL,> 100 µg/mL,> 100 µg/mL,> 100 µg/mL,> 100 µg/mL,> 100 µg/mL
Cc1cc(C)cc(-n2cc(CN(Cc3cn(-c4cc(C)cc(C)c4)nn3)c3nc4ccccc4s3)nn2)c1,12.5 µg/mL,12.5 µg/mL,3.12 µg/mL,> 100 µg/mL,3.12 µg/mL,12.5 µg/mL,12.5 µg/mL,100 µg/mL,7.42%,> 100 µg/mL,> 100 µg/mL,100 µg/mL,100 µg/mL,> 100 µg/mL,100 µg/mL
O=C(O)c1cn(C2CC2)c2cc(N3CCNCC3)c(F)cc2c1=O [CIPROFLOXACIN],–,–,–,–,–,–,–,–,–,3.12 µg/mL,–,–,–,–,–
CCCCCc1ccc(-n2cc(CN(Cc3cn(-c4ccc(CCCCC)cc4)nn3)c3nc4ccccc4s3)nn2)cc1,> 100 µg/mL,> 100 µg/mL,> 100 µg/mL,> 100 µg/mL,> 100 µg/mL,> 100 µg/mL,12.5 µg/mL,> 100 µg/mL,3.28%,> 100 µg/mL,> 100 µg/mL,> 100 µg/mL,> 100 µg/mL,> 100 µg/mL,> 100 µg/mL
Cc1cc(F)ccc1-n1cc(CN(Cc2cn(-c3ccc(F)cc3C)nn2)c2nc3ccccc3s2)nn1,> 100 µg/mL,> 100 µg/mL,> 100 µg/mL,> 100 µg/mL,> 100 µg/mL,> 100 µg/mL,> 100 µg/mL,> 100 µg/mL,29.8%,> 100 µg/mL,> 100 µg/mL,50 µg/mL,> 100 µg/mL,> 100 µg/mL,> 100 µg/mL
